Results from publication PMC3448790 (Biochemistry, 2012).
“Also recorded” adds a separate entry of the source. Where a SMILES comes first, the peptide text is derived from it.

Columns and labels:
[1] = tested on: human erythrocyte ghosts; test: Ektacytometry of resealed ghosts; type: cell-based; conditions: 6 or 15 μM cyclic peptide resealed; elongation index vs shear stress
Summary of the method: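 Washed human red cells from ACD-anticoagulated volunteer blood, with buffy coat and plasma removed, were suspended in PBS/5 mM glucose/2 mM MgCl2 with cyclized test peptide or without (control). Cells were flash-frozen in liquid N2 for 40 s, thawed at room temperature, then resealed 45 min at 37°C. Ghosts were washed in PBS/glucose/0.5% BSA and assessed by ektacytometry as elongation index under gradually increasing shear stress.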

[2] = tested on: human erythrocyte ghosts; test: Peptide resealing into red cells, morphology by light microscopy; type: cell-based; conditions: peptide 0, 6, 12 or 30 μM resealed 45 min at 37°C; 100x oil immersion

CSCC[C@@H]1NC(=O)[C@H](C(C)C)NC(=O)[C@H](CC(C)C)NC(=O)[C@H](CCC(=O)O)NC(=O)[C@@H](N)CSSC[C@@H](C(=O)O)NC(=O)[C@H](CC(C)C)NC(=O)[C@H](CCC(=O)O)NC(=O)[C@H](CCC(N)=O)NC(=O)[C@H](CC(N)=O)NC(=O)[C@H](CCCCN)NC(=O)[C@H](CCC(=O)O)NC(=O)[C@H](CC(=O)O)NC1=O [cyclized peptide] (HELM PEPTIDE1{C.E.L.V.M.D.E.K.N.Q.E.L.C}$PEPTIDE1,PEPTIDE1,1:R3-13:R3$$$V2.0; N-terminus and C-terminus assumed)
effect on membrane deformability (in words) [1]: compromised membrane deformability | effect on red cell membrane morphology (in words) [2]: membrane blebbing and a gradual decrease in membrane surface area; also recorded: extensive vesiculation at higher peptide concentrations
